According to ChEMBL document CHEMBL2093137, “WHO-TDR NTD Screening”:
In brackets after ≈: the same amount, converted by molar mass.

How the values were obtained:
[1] = WHO-TDR: Cytotoxicity; assay type: toxicity, cell-based; settings: human, MRC5 cells
Plasmodium falciparum K1 = assay: WHO-TDR: Malaria; assay type: functional, organism-based, Homo sapiens; settings: Erythrocyte
In short: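 Following previously published standard procedures, with a reference drug serving as positive control, compounds were tested on the Plasmodium falciparum K1 strain inside human red blood cells. The 10,000-compound diverse set came from Life Chemicals after filtering for drug-likeness and reactive groups. Potency against the parasite appears as IC50.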

Trypanosoma cruzi = assay: WHO-TDR: Chagas disease; assay type: functional, organism-based, Homo sapiens; settings: MRC5
In short: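 Intracellular amastigotes of the Trypanosoma cruzi Tulahuen CL2 beta-galactosidase strain, grown in MRC-5SV2 human lung fibroblast host cells, were tested in a whole-organism screen. The compounds came from a 10,000-member diverse Life Chemicals library that had been filtered for drug-likeness and reactive groups. Previously published standard procedures were followed, with a reference drug as positive control, and potency is reported as IC50.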

[2] = test system: Trypanosoma brucei brucei; assay: WHO-TDR: Human African Trypanosomiasis (HAT); assay type: functional, organism-based; settings: Squib-427
In short: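 Bloodstream forms of the Trypanosoma brucei Squib 427 strain were tested in a whole-organism screen with a diverse library from Life Chemicals of 10,000 compounds. Before screening, the library was filtered for drug-likeness and for reactive groups. The assay used previously published standard procedures and included reference drugs as positive controls. Potency against the parasite is expressed as IC50.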

Leishmania infantum = assay: WHO-TDR: Leishmaniasis; assay type: functional, organism-based, Mus musculus; settings: Macrophage
In short: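 Following previously published standard procedures, a whole-organism screen was run on Leishmania infantum MHOM/MA(BE)/67 amastigotes within murine peritoneal macrophages, with a reference drug as positive control. The 10,000 compounds tested formed a diverse Life Chemicals library filtered for drug-likeness and reactive groups. Potency against the parasite is reported as IC50.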

Schistosoma mansoni [3] = assay: (§1) WHO-TDR: Schistosomiasis; assay type: functional; design: concentration or dose not given beside the values
In short: (§2)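 Whole-organism screen of a 10,000-compound diverse library from Life Chemicals, filtered for drug-likeness and reactive groups, against larval and/or adult worms of Schistosoma mansoni Puerto Rican strain. The assay followed previously published standard procedures, with a reference drug as positive control. Activity is reported as percent inhibition and as IC50.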

Schistosoma mansoni [4] = assay: as §1; assay type: functional, organism-based; in short: as §2
Onchocerca lienalis [5] = assay: (§3) WHO-TDR: Onchocerciasis; assay type: functional; design: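 at 12.5 µM on microfilariae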
In short: (§4)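 Whole-organism screen of a 10,000-compound diverse library from Life Chemicals, filtered for drug-likeness and reactive groups, against microfilariae of Onchocerca ochengi or Onchocerca lienalis, used as animal-pathogen stand-ins for the human parasite. The assay followed previously published standard procedures, with reference drugs as positive controls. Activity is reported as percent inhibition and as IC50.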

Onchocerca lienalis [6] = assay: as §3; assay type: functional, organism-based; in short: as §4
Brugia malayi [7] = assay: (§5) WHO-TDR: Lymphatic Filariasis; assay type: functional; design: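 tested at 10 µM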
In short: (§6)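 Whole-organism screen of a 10,000-compound diverse library from Life Chemicals, filtered for drug-likeness and reactive groups, against Brugia malayi microfilariae. The assay followed previously published standard procedures, with reference drugs as positive controls. Activity is reported as percent inhibition and as IC50.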

Brugia malayi [8] = assay: as §5; assay type: functional; design: concentration or dose not given beside the values; in short: as §6; remark: listed apart in the source
Brugia malayi [9] = assay: as §5; assay type: functional, organism-based; in short: as §6
Brugia malayi [10] = assay: as §5; assay type: functional, organism-based; in short: as §6; remark: listed apart in the source

SMILES | IC50 [1] [µg/mL] | IC50 (Plasmodium falciparum K1) [µg/mL] | IC50 (Trypanosoma cruzi) [µg/mL] | IC50 [2] [µg/mL] | IC50 (Leishmania infantum) [µg/mL] | % Inhibition (Schistosoma mansoni [3]) [%] | IC50 (Schistosoma mansoni [4]) [µM] | % Inhibition (Onchocerca lienalis [5]) [%] | IC50 (Onchocerca lienalis [6]) [µg/mL] | % Inhibition (Brugia malayi [7]) [%] | % Inhibition (Brugia malayi [8]) [%] | IC50 (Brugia malayi [9]) [µM] | IC50 (Brugia malayi [10]) [µM]
CCOC(=O)N1CCc2c(sc(NC(=O)c3nc4ccccc4s3)c2C(N)=O)C1 | 4.58 (≈ 10.6 µM) | 0.746 (≈ 1.73 µM) | 1.52 (≈ 3.54 µM) | 4.18 (≈ 9.71 µM) | 4.18 (≈ 9.71 µM) | 100 | 6.7 | 100 | 1.75 (≈ 4.06 µM) | – | – | – | –
CCn1nnc2c(N3CCN(C(c4ccccc4)c4ccccc4)CC3)ncnc21 | > 12 | > 12 | 3.62 (≈ 9.06 µM) | 3.83 (≈ 9.6 µM) | > 12 | 0 | – | 100 | 1.48 (≈ 3.7 µM) | 0 | – | – | –
O=C(Nc1nnc(S)s1)c1cc(Br)ccc1Cl | > 10.5 | > 10.5 | > 10.5 | > 10.5 | > 10.5 | 0 | – | 0 | – | 0 | 100 | 0.853 | –
COc1ccc(C(=O)C[n+]2cc(-c3ccc(OC)cc3)n3c2CCCCC3)cc1 | 0.572 | 0.505 | < 0.141 | 3.73 | 4.58 | 50 | – | 0 | – | 50 | 99 | 2.99 | –
O=C(Nc1nc(-c2ccccn2)cs1)c1ccc(Cl)s1 | 4.39 (≈ 13.6 µM) | 0.564 (≈ 1.75 µM) | < 0.0965 | 0.309 (≈ 0.96 µM) | 1.9 (≈ 5.9 µM) | – | – | 100 | 0.344 (≈ 1.07 µM) | – | – | – | –
CC(C)N1CCc2c(sc(NC(=O)c3cc4c(ccc5ccccc54)oc3=O)c2C(N)=O)C1 | 0.416 (≈ 0.901 µM) | 0.572 (≈ 1.24 µM) | 0.149 (≈ 0.323 µM) | 0.478 (≈ 1.04 µM) | 0.484 (≈ 1.05 µM) | 0 | – | -1 | – | 100 | 100 | 0.53 | 0.53
O=C(Nc1nc2c(s1)CSc1ccccc1-2)C1COc2ccccc2O1 (stereo not given) | 2.62 (≈ 6.86 µM) | 4.75 (≈ 12.4 µM) | 0.502 (≈ 1.31 µM) | 0.367 (≈ 0.96 µM) | 0.782 (≈ 2.04 µM) | 100 | – | 100 | 1.42 (≈ 3.71 µM) | 33.33 | 0 | – | –
COC(=O)c1c(NC(=O)c2cc3ccccc3oc2=O)sc2c1CCN(Cc1ccccc1)C2 | 8.92 (≈ 18.8 µM) | > 15.3 | 0.637 (≈ 1.34 µM) | > 15.3 | 4.96 (≈ 10.5 µM) | 0 | – | 0 | – | 100 | 100 | 2.97 | –
Cc1ccc(S(=O)(=O)Nc2ccccc2C(=O)Nc2nc3c(s2)Cc2ccccc2-3)cc1 | 2.51 (≈ 5.44 µM) | > 13.8 | 4.98 (≈ 10.8 µM) | 3.6 (≈ 7.79 µM) | 4.48 (≈ 9.71 µM) | 0 | – | 0 | – | 25 | 100 | 1.18 | –
Cc1cccc(-n2nc3c(c2NC(=O)Nc2cccc(Cl)c2)CSC3)c1 | > 11.5 | > 11.5 | 9.48 (≈ 24.6 µM) | > 11.5 | 3.74 (≈ 9.71 µM) | 25 | – | 33.34 | – | 100 | 100 | 0.26 | 1.77
COc1cc(C)c(Cl)cc1S(=O)(=O)Nc1ccc(Nc2nc(C)cc(N3CCOCC3)n2)cc1 | > 15.1 | > 15.1 | > 15.1 | > 15.1 | > 15.1 | 100 | 5.1 | 46.7 | – | – | – | – | –
CN(C)CCCN(C(=O)/C=C/c1ccccc1Cl)c1nc2cc3c(cc2s1)OCO3 | 0.462 (≈ 1.04 µM) | 1.44 (≈ 3.25 µM) | 0.408 (≈ 0.919 µM) | 0.428 (≈ 0.964 µM) | 0.467 (≈ 1.05 µM) | 100 | 4.3 | 0 | – | – | – | – | –
CCOc1ccc(NC(=O)CSc2nncc(O)n2)cc1 | 3.01 (≈ 9.83 µM) | 0.566 (≈ 1.85 µM) | 3.3 (≈ 10.8 µM) | 2.53 (≈ 8.27 µM) | > 9.19 | 100 | 5.8 | 0 | – | – | – | – | –
CCSc1nnc(NC(=O)CSc2nncc(=O)[nH]2)s1 | 1.95 (≈ 5.92 µM) | > 9.91 | 3.09 (≈ 9.35 µM) | 3.13 (≈ 9.49 µM) | 3.21 (≈ 9.71 µM) | 100 | 5.2 | 0 | – | – | – | – | –
CCOC(=O)c1c(NC(=O)C(C)Sc2nnc(NC(C)=O)s2)sc2c1CCCC2 (stereo not given) | > 13.6 | > 13.6 | > 13.6 | > 13.6 | > 13.6 | 100 | 9.8 | 0 | – | – | – | – | –
O=C(COc1cccc2c1CCN(Cc1ccccc1F)C2=O)N1CCC(Cc2ccccc2)CC1 | 4.56 (≈ 9.37 µM) | 4.54 (≈ 9.33 µM) | 0.557 (≈ 1.14 µM) | 0.473 (≈ 0.971 µM) | 4.73 (≈ 9.71 µM) | 0 | – | 0 | – | 100 | 100 | 4.95 | 5.19
CCOC(=O)c1ccc(NC(=O)CSc2nnc(NC(=O)C34CC5CC(CC(C5)C3)C4)s2)cc1 | > 15 | > 15 | > 15 | > 15 | > 15 | 0 | – | 40 | – | 100 | 100 | 7.07 | 5.95
O=C(CSc1nncc(=O)[nH]1)Nc1cc(C(F)(F)F)ccc1Cl | > 10.9 | > 10.9 | > 10.9 | > 10.9 | > 10.9 | 100 | 6.3 | 0 | – | – | – | – | –
Cc1ccc(NC(=O)CSc2nncc(=O)[nH]2)cc1Cl | 2.55 (≈ 8.2 µM) | 3.64 (≈ 11.7 µM) | 2.99 (≈ 9.61 µM) | 2.91 (≈ 9.37 µM) | > 9.32 | 100 | 4.5 | 0 | – | – | – | – | –
